Measurements published in ChEMBL document CHEMBL3779813, “Design, synthesis, topoisomerase I & II inhibitory activity, antiproliferative activity, and structure-activity relationship study of pyrazoline derivatives: An ATP-competitive human topoisomerase IIα catalytic inhibitor” (Bioorg Med Chem, 2016).
Counter-ions that a name gives are not always drawn. Activity calls are given as the source filed them. The calls are words filed in the database; no cut-off is given here.

What was measured:
HCT-15 [1] = test: Inhibition of human recombinant topoisomerase mediated DNA relaxation in human HCT15 nuclear lysate at 50 uM preincubated for 24 hrs followed by addition of pBR322 plasmid measured after 30 mins by ethidium bromide staining based agarose gel electrophoresis
How it was run: (§1)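 HCT15 cells treated 24 h with compound, harvested, nuclear lysates prepared and protein measured by Bradford. 100 µg nuclear protein plus 100 ng pBR322 in buffer with Tris-Cl pH 7.5, MgCl2, ATP, EDTA, DTT, KCl, BSA, 30 min at 37 °C. Analyzed on 0.9% agarose with ethidium bromide; lysate-free plasmid control.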

[2] = target: DNA topoisomerase 2-alpha (Homo sapiens) (UniProt P11388); test: Inhibition of human recombinant topoisomerase 2alpha assessed as relaxation of supercoiled plasmid DNA pBR322 at 100 uM after 30 mins by ethidium bromide staining based agarose gel electrophoresis
Sequence of DNA topoisomerase 2-alpha (Homo sapiens) (P11388 whole entry): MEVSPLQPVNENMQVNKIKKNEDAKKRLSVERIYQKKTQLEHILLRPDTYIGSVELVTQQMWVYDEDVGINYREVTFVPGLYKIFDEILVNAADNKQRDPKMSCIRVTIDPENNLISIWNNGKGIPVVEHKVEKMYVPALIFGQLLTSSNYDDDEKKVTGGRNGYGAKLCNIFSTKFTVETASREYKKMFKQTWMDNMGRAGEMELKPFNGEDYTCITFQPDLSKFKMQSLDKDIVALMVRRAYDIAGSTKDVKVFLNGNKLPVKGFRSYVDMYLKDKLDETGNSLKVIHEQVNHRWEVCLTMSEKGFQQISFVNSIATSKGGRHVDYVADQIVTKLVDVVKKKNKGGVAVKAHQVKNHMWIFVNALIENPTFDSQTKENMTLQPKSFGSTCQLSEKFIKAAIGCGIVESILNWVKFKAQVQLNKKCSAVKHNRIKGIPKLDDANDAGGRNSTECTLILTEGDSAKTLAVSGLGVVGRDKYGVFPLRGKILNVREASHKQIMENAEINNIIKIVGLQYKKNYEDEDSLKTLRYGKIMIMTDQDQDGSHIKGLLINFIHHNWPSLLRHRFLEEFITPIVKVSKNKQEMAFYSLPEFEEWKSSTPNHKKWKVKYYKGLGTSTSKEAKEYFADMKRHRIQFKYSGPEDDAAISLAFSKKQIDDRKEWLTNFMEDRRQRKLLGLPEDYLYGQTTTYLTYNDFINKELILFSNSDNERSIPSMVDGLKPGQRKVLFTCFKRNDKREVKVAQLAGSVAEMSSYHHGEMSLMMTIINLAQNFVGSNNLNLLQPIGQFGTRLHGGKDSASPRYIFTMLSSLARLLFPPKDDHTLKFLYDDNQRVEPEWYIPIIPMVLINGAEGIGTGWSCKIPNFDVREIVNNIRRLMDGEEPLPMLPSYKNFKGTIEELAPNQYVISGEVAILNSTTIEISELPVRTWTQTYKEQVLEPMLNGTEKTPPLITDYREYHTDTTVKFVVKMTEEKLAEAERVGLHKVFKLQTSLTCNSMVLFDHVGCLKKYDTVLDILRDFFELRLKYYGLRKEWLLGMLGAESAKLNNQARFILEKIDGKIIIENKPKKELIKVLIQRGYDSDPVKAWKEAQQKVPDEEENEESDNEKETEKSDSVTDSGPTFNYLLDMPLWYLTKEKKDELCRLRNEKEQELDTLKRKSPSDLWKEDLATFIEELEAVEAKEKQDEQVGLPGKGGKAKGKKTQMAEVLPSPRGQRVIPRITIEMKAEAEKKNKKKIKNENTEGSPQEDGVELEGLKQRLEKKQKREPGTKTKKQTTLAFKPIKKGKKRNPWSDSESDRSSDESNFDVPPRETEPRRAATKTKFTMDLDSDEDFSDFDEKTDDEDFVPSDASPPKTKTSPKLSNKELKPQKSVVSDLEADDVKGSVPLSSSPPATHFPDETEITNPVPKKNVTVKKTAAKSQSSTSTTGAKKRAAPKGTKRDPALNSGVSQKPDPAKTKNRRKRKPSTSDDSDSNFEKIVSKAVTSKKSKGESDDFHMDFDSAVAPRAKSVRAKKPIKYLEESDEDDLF
How it was run: (§2)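 Human topo IIα (1 unit) and 100 ng supercoiled pBR322 incubated 30 min at 37 °C in 10 mM Tris-HCl pH 7.9, 50 mM NaCl, 5 mM MgCl2, 1 mM EDTA, 1 mM ATP, 15 µg/mL BSA. Stopped with 7 mM EDTA; 0.8% agarose in TAE, ethidium bromide stain, UV quantitation as % relaxation inhibition.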

T47D = test: Antiproliferative activity against human T47D cells after 72 hrs by CCK8 assay; format: functional, cell-based
How it was run: (§3)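 Cells grown in RPMI 1640 with 10% FBS and 1% penicillin, 37 °C, 5% CO2. Seeded at 10^4 cells/well, 24 h at 37 °C, then compound for 72 h. CCK-8 (mitochondrial dehydrogenase) added, 4 h at 37 °C, absorbance read at 450 nm; IC50 derived. Compound stocks 20 mM in DMSO.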

[3] = target: T1, DNA topoisomerase 1 (Homo sapiens) (UniProt P11387); test: Inhibition of human recombinant topoisomerase 1 assessed as relaxation of supercoiled plasmid DNA pBR322 at 100 uM after 30 mins by ethidium bromide staining based agarose gel electrophoresis
T1 sequence (whole entry): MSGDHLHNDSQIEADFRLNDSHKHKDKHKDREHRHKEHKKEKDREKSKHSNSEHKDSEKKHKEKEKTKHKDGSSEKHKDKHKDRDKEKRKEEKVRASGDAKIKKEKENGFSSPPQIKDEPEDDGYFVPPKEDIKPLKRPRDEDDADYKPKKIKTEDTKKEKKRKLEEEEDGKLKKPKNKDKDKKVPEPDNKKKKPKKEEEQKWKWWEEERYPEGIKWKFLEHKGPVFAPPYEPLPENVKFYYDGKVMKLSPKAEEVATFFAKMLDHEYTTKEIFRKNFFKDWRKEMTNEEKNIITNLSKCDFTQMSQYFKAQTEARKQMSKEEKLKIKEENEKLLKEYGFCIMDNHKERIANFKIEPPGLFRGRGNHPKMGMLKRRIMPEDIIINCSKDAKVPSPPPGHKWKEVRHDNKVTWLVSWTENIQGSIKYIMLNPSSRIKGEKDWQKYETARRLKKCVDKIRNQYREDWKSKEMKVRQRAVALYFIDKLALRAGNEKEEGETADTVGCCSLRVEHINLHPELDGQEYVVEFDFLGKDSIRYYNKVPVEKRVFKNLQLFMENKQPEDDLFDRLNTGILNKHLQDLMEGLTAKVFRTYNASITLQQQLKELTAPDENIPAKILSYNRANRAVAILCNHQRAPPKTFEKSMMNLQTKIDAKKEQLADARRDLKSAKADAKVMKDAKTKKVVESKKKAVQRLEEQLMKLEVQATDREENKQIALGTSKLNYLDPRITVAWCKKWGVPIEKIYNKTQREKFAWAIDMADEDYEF
How it was run: (§4)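 Recombinant human topo I (1 unit) with 100 ng supercoiled pBR322, 30 min at 37 °C in 10 mM Tris-HCl pH 7.9, 150 mM NaCl, 0.1% BSA, 1 mM spermidine, 5% glycerol. Stopped with sarcosyl buffer; 0.8% agarose, 60 V 1 h in TAE, ethidium bromide stain 30 min, UV densitometry of relaxation as % inhibition.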

[4] = target: DNA topoisomerase 2-alpha (Homo sapiens) (UniProt P11388); test: Inhibition of human recombinant topoisomerase 2alpha using supercoiled pUC18 as substrate assessed as hydrolysis of ATP preincubated for 30 mins followed by ATP addition measured after 30 mins by malachite green phosphate based ELISA microplate reader analysis
[5] = target: DNA topoisomerase 2-alpha (Homo sapiens) (UniProt P11388); test: Inhibition of human recombinant topoisomerase 2alpha assessed as relaxation of supercoiled plasmid DNA pBR322 at 20 uM after 30 mins by ethidium bromide staining based agarose gel electrophoresis; how it was run: as §2
[6] = target: DNA topoisomerase 2-alpha (Homo sapiens) (UniProt P11388); test: Activity at human recombinant topoisomerase 2alpha using supercoiled plasmid pBR322 as substrate assessed as stabilization of enzyme-DNA cleavage upto 300 uM after 20 mins by ethidium bromide staining based agarose gel electrophoresis
How it was run: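 Cleavage complex: 125 ng supercoiled pBR322 preincubated 10 min with 3 units human topo IIα, then compound added, 20 min at 37 °C in 10 µL. Stopped with SDS, proteinase K digestion 30 min at 45 °C, heated 2 min at 70 °C. Run on 0.8% agarose with 0.5 µg/mL ethidium bromide in TAE; linear DNA band quantified by UV imaging.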

[7] = Antiproliferative activity against human BT474 cells after 72 hrs by CCK8 assay; format: functional, cell-based; details: BT-474, 72 h; how it was run: as §3
[8] = Antiproliferative activity against human HCT15 cells after 72 hrs by CCK8 assay; format: functional, cell-based; details: HCT-15, 72 h; how it was run: as §3
[9] = target: DNA topoisomerase 2-alpha (Homo sapiens) (UniProt P11388); test: Competitive inhibition of human recombinant topoisomerase 2alpha at 5 to 250 uM using supercoiled plasmid pBR322 as substrate after 30 mins by ethidium bromide staining based agarose gel electrophoresis in presence of ATP
HCT-15 [10] = test: Inhibition of human recombinant topoisomerase mediated DNA relaxation in human HCT15 nuclear lysate at 100 uM preincubated for 24 hrs followed by addition of pBR322 plasmid measured after 30 mins by ethidium bromide staining based agarose gel electrophoresis; how it was run: as §1
[11] = target: T1, DNA topoisomerase 1 (Homo sapiens); test: Inhibition of human recombinant topoisomerase 1 assessed as relaxation of supercoiled plasmid DNA pBR322 at 20 uM after 30 mins by ethidium bromide staining based agarose gel electrophoresis; how it was run: as §4
[12] = target: DNA topoisomerase 2-alpha (Homo sapiens) (UniProt P11388); details: 100 uM

SMILES	inhibition (HCT-15 [1]) [%]	inhibition [2] [%]	IC50 (T47D) [µM]	inhibition [3] [%]	inhibition [4]	inhibition [5] [%]	Activity [6]	IC50 [7] [µM]	IC50 [8] [µM]	inhibition [9]	inhibition (HCT-15 [10]) [%]	inhibition [11] [%]	inhibition [12]
COc1ccc(C2CC(c3ccc(Cl)cc3)=NN2C(=O)c2nc3ccccc3s2)cc1 (configuration not stated)	78	89.7	6.6	0	Dose-dependent effect	0	inactive	7.2	4.1	Active	85.4		
O=C(c1ccco1)N1N=C(c2ccc(Cl)cc2)CC1c1ccco1 (configuration not stated)		93.1	> 50	96.8		1.3		> 50	> 50			4	
COc1ccccc1C1=NN(C(=O)c2ccncc2)C(c2ccc([N+](=O)[O-])cc2)C1 (configuration not stated)		92.8	> 50	0		0		7.2	2.6				
CC[C@@]1(O)C(=O)OCc2c1cc1n(c2=O)Cc2cc3ccccc3nc2-1 [CAMPTOTHECIN]			4.1					7	7.1				
COc1ccc(C2CC(c3ccccc3)=NN2C(=O)c2nc3ccccc3s2)cc1 (configuration not stated)		91.2	> 50	0		0		6.3	1.9				
COc1cc([C@@H]2c3cc4c(cc3[C@@H](O[C@@H]3O[C@@H]5CO[C@@H](C)O[C@H]5[C@H](O)[C@H]3O)[C@H]3COC(=O)[C@H]23)OCO4)cc(OC)c1O [ETOPOSIDE]	36	95.9	6.4		Dose-dependent effect			6.6	6.9				inactive
O=C(c1ccncc1)N1N=C(c2ccc(Cl)cc2)CC1c1ccco1 (configuration not stated)		76	7.9	0		0		6.5	3.1				
COc1ccc(C2CC(c3ccccc3)=NN2C(=O)c2ccco2)cc1 (configuration not stated)		91.6	27.3	0		0		> 50	3.9				
COc1ccc(C2=NN(C(=O)c3ccco3)C(c3ccco3)C2)cc1 (configuration not stated)		94.1	7.5	0		0		> 50	4.3				
COc1ccc(C2CC(c3ccccc3)=NN2C(=O)c2ccncc2)cc1 (configuration not stated)		92.5	> 50	0		0		> 50	10.4				
COc1cccc2c1C(=O)c1c(O)c3c(c(O)c1C2=O)C[C@@](O)(C(=O)CO)C[C@@H]3O[C@H]1C[C@H](N)[C@H](O)[C@H](C)O1 [DOXORUBICIN HYDROCHLORIDE]								3.2	23				
COc1ccccc1C1=NN(C(=O)c2ccc([N+](=O)[O-])o2)C(c2ccc([N+](=O)[O-])cc2)C1 (configuration not stated)		92.6	> 50	0		2.9		> 50	> 50				
